These results are taken from ChEMBL document CHEMBL1144068, “Synthesis and biological evaluation of analogues of cryptolepine, an alkaloid isolated from the Suriname rainforest” (J Nat Prod, 1999).

In assay [1] the test system is Saccharomyces cerevisiae. Description: Growth inhibition of Saccharomyces cerevisiae 1138 mutant by yeast bioassay. In kind it is functional.
The subject of assay [2] is Saccharomyces cerevisiae. Description: Growth inhibition of Saccharomyces cerevisiae 1140 mutant by yeast bioassay. In kind it is functional.
Another assay concerns M109. Description: Cytotoxicity against mouse M109 cells. In kind it is functional, cell-based. A digest of the protocol:
(§1)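 Cell-culture cytotoxicity in a 25-line panel by standard methods. Activity given as IC50 in µM.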

Assay [3] has as its system Saccharomyces cerevisiae. Description: Growth inhibition of Saccharomyces cerevisiae 1353 mutant by yeast bioassay. In kind it is functional.
In assay [4] the test system is A2780. Description: Cell cycle arrest in human A2780 cells overexpressing wild type p53 by accumulation at G1 phase at 5 X respective cytotoxic IC50 after 24 hrs by FACS. In kind it is functional, cell-based. The gist of the method: (§2)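 Flow cytometry (FACS) of A2780/p53wt cells after 24 h exposure at increasing multiples of each compound's own IC50, scored for G1 arrest and apoptosis; A2780/mutp53 cells run alongside.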
A general note: A flow cytometer gives signals particle by particle.

The test system of the next assay is MLF. Description: Cytotoxicity against MLF cells. In kind it is cell-based. To be noted: Mus musculus. A digest of the protocol: as §1
Assay [5] can be described thus: Cytotoxicity against human OVACR3 cells. In kind it is functional, cell-based. A digest of the protocol: as §1
Another assay relates to A-431. Description: Cytotoxicity against human A431 cells. In kind it is functional, cell-based. A digest of the protocol:
as §1

Assay [6] has as its system A2780. Description: Induction of apoptosis in human A2780 cells overexpressing wild type p53 at >5 X respective cytotoxic IC50 after 24 hrs. In kind it is functional, cell-based. A digest of the protocol:
as §2

Active and inactive are the calls of the source. No cut-off for these calls is given here.

`CC(CO)(CO)NCc1c2ccccc2nc2c1[nH]c1ccccc12` came in with an IC12 in the assay with Saccharomyces cerevisiae [1] greater than 400 µg/mL.

Take `O=C(O)c1c2nc3ccccc3c-2[nH]c2ccccc12`: the IC12 in the assay with Saccharomyces cerevisiae [1] was greater than 400 µg/mL. As a reminder, the IC50 is the concentration needed to halve the response being measured. A high value points to weaker potency. Consider `C[n+]1c2ccccc2cc2[n-]c3ccccc3c21.Cl` [CRYPTOLEPINE HYDROCHLORIDE], for which the IC12 in the assay with Saccharomyces cerevisiae [2], in the assay with Saccharomyces cerevisiae [3] and in the assay on Saccharomyces cerevisiae [1] was 0.6 µg/mL each time. Also, the IC50 with M109 is less than 1 µg/mL. `C[n+]1c2ccccc2cc2[nH]c3ccccc3c21.[I-]` [CRYPTOLEPTINE IODIDE] returned an IC12 with Saccharomyces cerevisiae [1] of 1.5 µg/mL. In turn, `CC[n+]1c2ccccc2cc2[nH]c3ccccc3c21.[I-]` yielded an IC50 in the assay on M109 of less than 50000 nM. Besides, in the assay with Saccharomyces cerevisiae [1], the IC12 came out at 40 µg/mL. On to `CCCn1c2ccccc2c2c1cc1ccccc1[n+]2C.O=S(=O)([O-])C(F)(F)F`, for which the IC12 in the assay on Saccharomyces cerevisiae [1] was determined as 125 µg/mL. In turn, `c1ccc(Cn2c3ccccc3c3nc4ccccc4cc32)cc1` had an IC12 with Saccharomyces cerevisiae [1] greater than 400 µg/mL.

In the assay with M109, `O=C1OCc2c3ccccc3nc3c4ccccc4n1c23` registered an IC50 of less than 10000 nM. This compound had an IC12 with Saccharomyces cerevisiae [1] of 50 µg/mL. Consider `O=C(OCCOC(=O)c1c2ccccc2nc2c1[nH]c1ccccc12)c1c2ccccc2nc2c1[nH]c1ccccc12`, for which the IC12 with Saccharomyces cerevisiae [1] was greater than 400 µg/mL. In the assay on Saccharomyces cerevisiae [1], `c1ccc2nc3c(cc2c1)[nH]c1ccccc13` [QUINDOLINE] yielded an IC12 of 150 µg/mL. Compound `CCn1c2ccccc2c2c1cc1ccccc1[n+]2C.O=S(=O)([O-])C(F)(F)F` registered an IC12 in the assay on Saccharomyces cerevisiae [1] of 80 µg/mL. In the assay on Saccharomyces cerevisiae [1], `Ic1c2ccccc2nc2c1oc1ccccc12` returned an IC12 greater than 400 µg/mL. `O=Cc1c2ccccc2nc2c1[nH]c1ccccc12` registered an IC12 in the assay with Saccharomyces cerevisiae [1] greater than 400 µg/mL. Consider `c1ccc2nc3c(cc2c1)oc1ccccc13`, for which the IC12 with Saccharomyces cerevisiae [1] is greater than 400 µg/mL.

Turning to `Cc1c2nc3ccccc3c-2[nH]c2ccccc12`, in the assay on M109, the IC50 was less than 10000 nM. Further, the IC12 in the assay on Saccharomyces cerevisiae [1] is 50 µg/mL. In the assay with M109, `Cn1c2ccccc2c2c1cc1ccccc1[n+]2C.O=S(=O)([O-])C(F)(F)F` gave an IC50 of less than 10000 nM. The IC12 in the assay with Saccharomyces cerevisiae [1] was found to be 5 µg/mL.

As for `NC(=O)c1c2cc(Br)ccc2nc2c1[nH]c1ccccc12`, the IC12 with Saccharomyces cerevisiae [1] amounted to 400 µg/mL. Still for that read-out and setting: the value for `CC(=O)n1c2ccccc2c2nc3ccccc3cc21` was 80 µg/mL; that for `CCCCn1c2ccccc2c2c1cc1ccccc1[n+]2C.O=S(=O)([O-])C(F)(F)F` was 90 µg/mL. For the compound `CC(=O)n1c2ccccc2c2c1cc1ccccc1[n+]2C.[Cl-]`, the result in the assay on A2780 [4] was Active. In addition, the IC50 with MLF is 4900 nM; in [5], 500 nM; in the assay with A-431 it was 340 nM; in the assay on M109, less than 1000 nM. The Activity result with A2780 [6] is “Dose-dependent effect”. This compound displayed an IC12 in the assay with Saccharomyces cerevisiae [1] of 5 µg/mL. `C[n+]1c2ccccc2cc2[nH]c3ccccc3c21` [listing 1 of 2 here]: the IC50 with MLF is 4900 nM; in assay [5] it was 500 nM; in the assay on A-431 it was 340 nM; with M109 it was less than 1000 nM. The compound `COC(=O)c1c2cc(Br)ccc2nc2c1[nH]c1ccccc12` yielded an IC12 in the assay with Saccharomyces cerevisiae [1] of 100 µg/mL.

Compound `CCCC[n+]1c2ccccc2cc2[nH]c3ccccc3c21.[Br-]` yielded an IC12 in the assay on Saccharomyces cerevisiae [1] greater than 400 µg/mL.

With `COC(=O)c1c2ccccc2nc2c1[nH]c1ccccc12`, the IC50 in the assay with M109 is less than 10000 nM. The compound further yielded an IC12 with Saccharomyces cerevisiae [1] of 40 µg/mL. In the assay with Saccharomyces cerevisiae [1], `OCc1c2ccccc2nc2c1[nH]c1ccccc12` came in with an IC12 of 125 µg/mL. On the same count and under the same terms, the value for `C[n+]1c2ccccc2cc2[n-]c3ccccc3c21` [CRYPTOLEPINE] was 0.5 µg/mL. Turning to `C[n+]1c2ccccc2cc2[nH]c3ccccc3c21` [listing 2 of 2 here], in the assay with A2780 [4], the result was Active. The Activity result with A2780 [6] was “Dose-dependent effect”. `O=C(OCCO)c1c2ccccc2nc2c1[nH]c1ccccc12` came in with an IC12 in the assay with Saccharomyces cerevisiae [1] greater than 400 µg/mL.

`CCC[n+]1c2ccccc2cc2[nH]c3ccccc3c21.[I-]` came in with an IC12 in the assay on Saccharomyces cerevisiae [1] of 400 µg/mL. For `O=c1c2ccccc2[nH]c2c1oc1ccccc12`, in the assay on Saccharomyces cerevisiae [1], the IC12 was greater than 400 µg/mL. The compound `Clc1c2ccccc2nc2c1oc1ccccc12` registered an IC12 with Saccharomyces cerevisiae [1] greater than 400 µg/mL. Regarding `C[n+]1c2ccccc2cc2oc3ccccc3c21.[I-]`, the IC12 in the assay with Saccharomyces cerevisiae [1] was 400 µg/mL.

In the case of `O=c1c2c3ccccc3nc3c4ccccc4n(c(=O)c4c5ccccc5nc5c6ccccc6n1c54)c32`, the IC12 in the assay with Saccharomyces cerevisiae [1] is greater than 400 µg/mL. Take `C=CCn1c2ccccc2c2c1cc1ccccc1[n+]2C.O=S(=O)([O-])C(F)(F)F`: in the assay with Saccharomyces cerevisiae [1], the IC12 worked out at 200 µg/mL.
